Results reported in publication PMC7953034 (Journal of Pesticide Science, 2021).
Read-outs that look alike come from different tables or passages of the source.

Legend:
[1] = biological target: T1, DmNobo (Drosophila melanogaster, UniProt Q7JYX0); conditions: crystal structure PDB ID: 6KEP; cited from earlier work
[2] = biological target: T1, DmNobo; test: Crystal structures of DmNobo complexed with inhibitors; conditions: for # of bound molecules in the H-site: crystal structure of DmNobo complex; for Conformational change of Phe39: apo vs compound-bound; for GSH requirement for binding: crystals soaked with or without GSH; for GS-conjugation: observed in crystal structure with GSH
Method in brief: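 DmNobo was expressed in E. coli BL21(DE3) from a pCold III construct and purified by GSH affinity and size-exclusion chromatography. Crystals were grown over 34% (v/v) PPG400, 80 mM Bis-Tris pH 6.4. They were soaked 2 days in 42.5% PPG400, 100 mM Bis-Tris pH 6.4 with 30 mM test compound, ±10 mM GSH, then flash-frozen. Synchrotron data were phased by molecular replacement using apo DmNobo. Contacts were defined as ≤4.0 Å.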

[3] = biological target: T1, DmNobo; test: GST activity inhibition assay; type: biochemical
Method in brief: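 Recombinant DmNobo from E. coli was used. Test compounds were serially diluted two-fold in DMSO (stock series from 2.5 mM down), then premixed with enzyme and GSH before 3,4-DNADCF was added. The final mix was 100 mM sodium phosphate pH 6.5, 25 ng·mL⁻¹ DmNobo, 1 mM GSH, 0.005% Tween 20 and 1 µM substrate. Fluorescence of the conjugate (ex 485/em 538 nm) was read every 30 s for 3 min. Relative activity was activity with/without compound; IC50 was taken from duplicate assays, with SD.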

T1 sequence (Q7JYX0 whole entry): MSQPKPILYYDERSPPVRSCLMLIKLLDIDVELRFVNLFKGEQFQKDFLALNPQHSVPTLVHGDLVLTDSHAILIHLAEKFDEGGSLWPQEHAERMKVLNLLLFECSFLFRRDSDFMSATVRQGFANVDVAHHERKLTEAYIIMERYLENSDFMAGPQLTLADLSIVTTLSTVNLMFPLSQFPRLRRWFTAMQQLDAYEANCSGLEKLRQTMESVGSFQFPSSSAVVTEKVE

In the case of C[C@]12CC[C@@H]3c4ccc(O)cc4CC[C@H]3[C@@H]1CC[C@@H]2O [17β-Estradiol, 17β-estradiol], the “# of bound molecules in the H-site” value [1] is given as 1.
In the case of COc1cccc(C2=NC(C)(C)NC(c3cc(Br)ccc3O)C2)c1 (stereo not drawn) [TDP011, 4-bromo-2-[4-(3-methoxyphenyl)-2,2-dimethyl-5,6-dihydro-1H-pyrimidin-6-yl]phenol], the “# of bound molecules in the H-site” value [2] is reported as 1, the “Conformational change of Phe39” value ([2]; crystal structure) is reported as “YES” and the “GSH requirement for binding” value [2] is reported as “GSH-dependent and YES”. The GS-conjugation [2] was “YES” and the IC50 [3] was 6.72 ± 1.48 µM.
With O=C1CS(=O)(=O)N(Cc2ccc(F)cc2)c2ccsc21 [TDP012, 1-(4-fluorobenzyl)-1H-thieno[3,2-c][1,2]thiazin-4(3H)-one 2,2-dioxide] the “# of bound molecules in the H-site” value [2] was 1, the “Conformational change of Phe39” value ([2]; crystal structure) was “YES” and the “GSH requirement for binding” value [2] was “GSH-dependent and YES”. The GS-conjugation [2] was “YES” and the IC50 [3] was 3.1 ± 0.77 µM.
For Cc1ccc(C(C)(C)C)cc1S(=O)(=O)Nc1ccccc1C(=O)O [TDP013, 2-(5-tert-butyl-2-methyl-benzenesulfonylamino)-benzoic acid], the “Different conformations of the inhibitor in subunits A and B” value ([2]; crystal structure) was “YES”, the “# of bound molecules in the H-site” value [2] was 1 and the “Conformational change of Phe39” value ([2]; crystal structure) was “YES”. For the same molecule, the IC50 [3] was 8.94 ± 1.65 µM.
In the case of Nc1ccc(N2CCc3sccc3C2)nc1 [TDP015, 6-(6,7-dihydrothieno[3,2-c]pyridin-5(4H)-yl)-3-pyridinamine], the “# of bound molecules in the H-site” value [2] is reported as 2, the “Conformational change of Phe39” value ([2]; crystal structure) is reported as “YES” and the “GSH requirement for binding” value [2] is reported as “GSH-dependent and YES”. For the same molecule, the GS-conjugation [2] was “YES” and the IC50 [3] was 3.32 ± 0.81 µM.
With CC1(C)CC(=O)CC(=O)C1 [TDP045, 5,5-dimethyl-1,3-cyclohexanedione] the “# of bound molecules in the H-site” value [2] was 1, the GS-conjugation [2] was “YES” and the IC50 [3] was greater than 1000 µM. The “inhibitory activity against DmNobo (in words)” value ([3]; GSH-conjugation activity, 3,4-DNADCF) was “did not exhibit a strong inhibitory activity”.
